Series [1] concerns Cavia porcellus. Description: Tested in delayed hypersensitivity skin reaction (DHSR) after subcutaneous administration, activity reported as percent inhibition of erythema/induration of lesion; 9/24. Format: functional. The essentials:
(§1)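 Male Hartley guinea pigs were sensitized with Mycobacterium tuberculosis in Freund's incomplete adjuvant, injected into each hind footpad and subcutaneously at the neck. After 3 weeks, 1.2 μg PPD was given intradermally. Compound in sesame oil was given sc, 3 animals per group, 30 min before and 5 h after PPD; screening dose 50 mg/kg.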

In series [2] the test system is Mus musculus. Description: The compound was evaluated for the mouse active Arthus (MAA) reaction activity for an ip dose of 150 mg/kg in mouse. The series is classed as functional. To be noted: route intraperitoneal. The method in brief:
(§2)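 CD-1 mice were sensitized ip with a 1:1 Freund's complete adjuvant emulsion containing BSA in saline, 5 weeks before challenge. Compound was suspended in 1% Na CMC in pyrogen-free saline and given as one ip or oral dose 1 h before skin challenge with BSA. Screening doses were 150 mg/kg ip and 300 mg/kg po, with some at 75 or 50 mg/kg ip. Lesions were excised 3.5 h after challenge and weighed against controls.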

Series [3] has as its system Mus musculus. Kind of series: Inhibition of Mouse active Arthus (MAA) reaction activity was determined for an ip dose of 150 mg/kg in mouse; 21-30%. Format: functional. To be noted: route intraperitoneal.
In series [4] the test system is Mus musculus. Description: Inhibition of Mouse active Arthus (MAA) reaction activity was determined for peroral dose of 150 mg/kg in mouse; 21-30%. The series is classed as functional. To be noted: route oral.
Series [5] deals with Cavia porcellus. Description: The compound was evaluated for the delayed hypersensitivity skin reaction (DHSR) activity after subcutaneous administration; 14/36.
Series [6] relates to Mus musculus. Description: Mouse active Arthus (MAA) reaction activity was determined for an ip dose of 150 mg/kg in mouse; 31-40%. Format: functional. The conditions noted are these: route intraperitoneal.
Series [7] deals with Cavia porcellus. Description: The compound was evaluated for the delayed hypersensitivity skin reaction (DHSR) activity after subcutaneous administration; 8/19.
For series [8], the system named is Cavia porcellus. Kind of series: Tested in delayed hypersensitivity skin reaction (DHSR) after subcutaneous administration, activity reported as percent inhibition of erythema/induration of lesion; 3/4. The series is classed as functional. The method in brief: as §1
Series [9] concerns Mus musculus. Description: Inhibition of Mouse Active Arthus reaction following 150 mg/Kg i.p.; 41-60% inhibition. Format: functional. To be noted: Mus musculus, ip.
For series [10], the system named is Mus musculus. Description: The compound was evaluated for the mouse active Arthus (MAA) reaction activity for an ip dose of 150 mg/kg in mouse; 31-40%. The series is classed as functional. The conditions noted are these: route intraperitoneal. The essentials:
as §2

The test system of series [11] is Cavia porcellus. Description: The compound was evaluated for the delayed hypersensitivity skin reaction (DHSR) activity after subcutaneous administration; 15/21.
The test system of series [12] is Cavia porcellus. Kind of series: Tested in delayed hypersensitivity skin reaction (DHSR) after subcutaneous administration, activity reported as percent inhibition of erythema/induration of lesion; 10/0. Format: functional.
Series [13] concerns Cavia porcellus. Description: Tested in delayed hypersensitivity skin reaction (DHSR) after subcutaneous administration, activity reported as percent inhibition of erythema/induration of lesion; 13/4. The series is classed as functional.
The test system of series [14] is Mus musculus. Description: The compound was evaluated for the mouse active Arthus (MAA) reaction activity expressed as inhibitory dose after oral administration. Format: functional. The conditions noted are these: read-out: ID50 (the source's name). The essentials: as §2
The test system of series [15] is Cavia porcellus. Kind of series: Tested in delayed hypersensitivity skin reaction (DHSR) after subcutaneous administration, activity reported as percent inhibition of erythema/induration of lesion; 3/10. Format: functional. The essentials: as §1
For series [16], the system named is Mus musculus. Kind of series: Inhibition of Mouse active Arthus (MAA) reaction activity was determined for peroral dose of 300 mg/kg in mouse; 21-30%. The series is classed as functional. The conditions noted are these: route oral.
For series [17], the system named is Cavia porcellus. Kind of series: Tested in delayed hypersensitivity skin reaction (DHSR) after subcutaneous administration, activity reported as percent inhibition of erythema/induration of lesion; 17/49. Format: functional.
For series [18], the system named is Mus musculus. Kind of series: Mouse active Arthus (MAA) reaction activity was determined for an peroral dose of 300 mg/kg in mouse. To be noted: route oral. Format: functional.
Series [19] concerns Cavia porcellus. Kind of series: Tested in delayed hypersensitivity skin reaction (DHSR) after subcutaneous administration, activity reported as percent inhibition of erythema/induration of lesion; 13/52. Format: functional.
Series [20] in a line: Acute toxicity as LD50 value was determined in mice administered intraperitoneally. Format: organism-based. To be noted: mouse, in vivo, ip.
The nature of series [21]: Acute toxicity as LD50 value was determined in mice administered orally. Format: organism-based. To be noted: mouse, in vivo, po.
Series [22] concerns Mus musculus. Kind of series: The compound was evaluated for the mouse active Arthus (MAA) reaction activity expressed as inhibitory dose after ip administration. Format: functional. The conditions noted are these: read-out: ID50 (the source's name). The essentials: as §2
Series [23] deals with Rattus norvegicus. Description: Carrageenan-induced edema was determined after intraperitoneal administration. Format: functional. The conditions noted are these: ip, read-out: ID50 (the source's name). The method in brief:
(§3)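 Adult male Sprague-Dawley (CD) rats, 160–200 g. Single dose in 1% CMC given 2 h before footpad injection of 0.05 mL 1% carrageenin in pyrogen-free saline. Paws removed and weighed at 3 h, with the contralateral paw as control. ID50 is the dose giving 50% edema inhibition.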

Series [24] relates to Rattus norvegicus. Description: Carrageenan-induced edema was determined after oral administration. Format: functional. The conditions noted are these: read-out: ID50 (the source's name). The essentials: as §3
The test system of series [25] is Rattus norvegicus. Description: Adjuvant-induced arthritis was determined for a dose of 150 mg/kg administered intraperitoneally; 16/72. The series is classed as functional. The conditions noted are these: ip, route intraperitoneal. The essentials: (§4)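 Male Lewis rats; day 0, 0.50 mg desiccated Mycobacterium butyricum in 0.10 mL light mineral oil into left plantar paw. Compound dissolved or suspended in 1% CMC, dosed daily for 21 days starting the day before adjuvant. On day 21, injected and noninjected hind paws weighed. Values are percent inhibition, local (injected paw)/systemic (noninjected paw).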

For series [26], the system named is Rattus norvegicus. Kind of series: Adjuvant-induced arthritis was determined for a dose of 150 mg/kg administered orally; 17/0. The series is classed as functional. The conditions noted are these: po. The essentials:
as §4

Series [27] deals with Rattus norvegicus. Description: Adjuvant-induced arthritis was determined for a dose of 75 mg/kg intraperitoneal administration; 28/78. The series is classed as functional. The conditions noted are these: ip. The essentials:
as §4

For series [28], the system named is Rattus norvegicus. Kind of series: Adjuvant-induced arthritis was determined for a dose of 75 mg/kg oral administration; 1/0. Format: functional. The method in brief:
as §4

Series [29] can be described thus: Therapeutic ratio was determined for intraperitoneal administration. Format: ADME. The conditions noted are these: ip; read-out: TR.
The subject of series [30] is Cavia porcellus. Description: Tested in delayed hypersensitivity skin reaction (DHSR) after subcutaneous administration, activity reported as percent inhibition of erythema/induration of lesion; 14/25. Format: functional.
Series [31] deals with Mus musculus. Description: The compound was evaluated for the mouse active Arthus (MAA) reaction activity for an ip screening dose of 75 mg/kg; 21-30%. Format: functional. To be noted: route intraperitoneal. The method in brief:
as §2

Series [32] deals with Cavia porcellus. Kind of series: Tested in delayed hypersensitivity skin reaction (DHSR) after subcutaneous administration, activity reported as percent inhibition of erythema/induration of lesion; 11/66. Format: functional.
Series [33] concerns Cavia porcellus. Description: The compound was evaluated for the delayed hypersensitivity skin reaction (DHSR) activity after subcutaneous administration; 11/33.

As to `CC(=O)N1N=C2/C(=C/c3cccnc3)CSCC2C1c1cccnc1` (stereo unspecified), the Activity in the series on Cavia porcellus [1] is 9. In addition, the inhibition in vivo at 150 mg/kg with Mus musculus [2] is < 20%.

In the case of `CCCN1N=C2/C(=C/c3ccc(Cl)cc3)CSCC2C1c1ccc(Cl)cc1` (stereo unspecified), the inhibition in vivo at 150 mg/kg in the series with Mus musculus [3] and with Mus musculus [4] was 21% throughout. In addition, the Activity in the series with Cavia porcellus [5] is 14.

With `CCCN1N=C2/C(=C/c3ccccc3C)CSCC2C1c1ccccc1C` (stereo unspecified), the inhibition in vivo at 150 mg/kg in the series on Mus musculus [6] was 31%. In addition, the Activity with Cavia porcellus [7] was found to be 8.

As for `O=S1(=O)C/C(=C\c2ccccc2)C2=NNC(c3ccccc3)C2C1` (stereo unspecified), the Activity with Cavia porcellus [8] is reported as 3. In the series on Mus musculus [9], this compound came in with an inhibition in vivo at 150 mg/kg of 41%.

For the compound `CCCn1nc(-c2ccc(C)cc2)c2c1/C(=C/c1ccc(C)cc1)CSC2`, 150 mg/kg produced 31% inhibition in vivo with Mus musculus [10]. In the series with Cavia porcellus [11], this compound yielded an Activity of 15.

With `Cc1ccc(/C=C2\CS(=O)(=O)CC3C2=NN(CCc2ccccc2)C3c2ccc(C)cc2)cc1` (stereo unspecified), the Activity in the series with Cavia porcellus [12] is reported as 10.

Consider `CC(C)(C)c1ccc(/C=C2\CS(=O)(=O)CC3C2=NN(CCc2ccccc2)C3c2ccc(C(C)(C)C)cc2)cc1` (stereo unspecified), for which the Activity in the series with Cavia porcellus [13] is recorded as 13. Also, the ED50 in the series with Mus musculus [14] was > 600 mg/kg.

In the series on Cavia porcellus [15], `CCCN1N=C2/C(=C/c3ccccc3)CS(=O)(=O)CC2C1c1ccccc1` (stereo unspecified) had an Activity of 3. In addition, the inhibition in vivo at 300 mg/kg in the series with Mus musculus [16] came out at 21%. In the series on Mus musculus [9], this compound registered an inhibition in vivo at 150 mg/kg of 41%.

Turning to `CCCN1N=C2/C(=C/c3ccc(OC)cc3)CS(=O)(=O)CC2C1c1ccc(OC)cc1` (stereo unspecified), in the series on Cavia porcellus [17], the Activity is 17. Besides, in the series on Mus musculus [18], the inhibition in vivo at 300 mg/kg is < 20%. For the same compound, the inhibition in vivo at 150 mg/kg in the series on Mus musculus [6] turned out to be 31%.

`CCCN1N=C2/C(=C/c3ccc(C)cc3)CS(=O)(=O)CC2C1c1ccc(C)cc1` (stereo unspecified) came in with an Activity in the series on Cavia porcellus [19] of 13. In addition, the LD50 was 3400 mg/kg in series [20] and > 4000 mg/kg in [21]. Further, the ED50 with Mus musculus [22] was 140 mg/kg; with Mus musculus [14], > 600 mg/kg; with Rattus norvegicus [23], 84 mg/kg; with Rattus norvegicus [24] it was 250 mg/kg. The inhibition in vivo at 150 mg/kg worked out at 41% in the series on Mus musculus [9], 16% in the series with Rattus norvegicus [25] and 17% in the series with Rattus norvegicus [26]. The inhibition in vivo at 75 mg/kg in the series on Rattus norvegicus [27] came out at 28%; in the series on Rattus norvegicus [28] it was 1%. The selectivity ratio in series [29] amounted to 24.

With `CCCn1nc(-c2ccc(C)cc2)c2c1/C(=C/c1ccc(C)cc1)CS(=O)(=O)C2`, the Activity in the series with Cavia porcellus [30] is listed as 14. In addition, the inhibition in vivo at 75 mg/kg in the series on Mus musculus [31] was 21%.

As for `CN1CCN(CCCN2N=C3/C(=C/c4ccccc4)CSCC3C2c2ccccc2)CC1` (stereo unspecified), in the series with Cavia porcellus [32], the Activity was 11. Also, the inhibition in vivo at 150 mg/kg in the series on Mus musculus [9] is 41%; with Mus musculus [4] it was 21%.

On to `CCCN1N=C2/C(=C/c3ccc(C)cc3)CSCC2C1c1ccc(C)cc1` (stereo unspecified), for which the inhibition in vivo at 300 mg/kg in the series with Mus musculus [18] is < 20%. Further, in the series with Mus musculus [6], 150 mg/kg produced 31% inhibition in vivo. The compound also returned an Activity in the series with Cavia porcellus [33] of 11.

(Values after ChEMBL document CHEMBL1122142, “Synthesis and antiinflammatory activity of hexahydrothiopyrano[4,3-c]pyrazoles and related analogues” (J Med Chem, 1982).)
